We go through one compound from ChEMBL document CHEMBL1154975, “Selective inducible microsomal prostaglandin E(2) synthase-1 (mPGES-1) inhibitors derived from an oxicam template” (Bioorg Med Chem Lett, 2010).

As a reminder, the IC50 is the concentration needed to halve the response being measured. For orientation: solubility means how much of the substance goes into solution per volume.

In data set [1] the target is T1, Prostaglandin E synthase (Homo sapiens, UniProt O14684).
T1 sequence (O14684 whole entry): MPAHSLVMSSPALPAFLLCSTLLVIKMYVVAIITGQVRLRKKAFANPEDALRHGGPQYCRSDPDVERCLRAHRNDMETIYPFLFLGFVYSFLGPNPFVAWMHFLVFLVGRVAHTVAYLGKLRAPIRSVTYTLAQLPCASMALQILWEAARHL
The data set can be described thus: Inhibition of human mPGES1 in IL-1-beta-stimulated human RASF cells assessed as blockade of PGH2 to PGE2 conversion after 50 mins by ELISA. It is filed as cell-based. An outline of the steps: (§1)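 RA synovial fibroblasts cultured 3 days in DMEM/10% FBS, then 24 h with 1 ng/mL IL-1β in DMEM/1% FBS. Washed; compound (1% Me2SO final) 50 min, then 10 µM arachidonic acid 10 min at 37 °C. For PGF2α, 2 mg/mL SnCl2 added 40 min after compound. Prostanoids in conditioned media by ELISA.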
Background: ELISA stands for enzyme-linked immunosorbent assay.

Data set [2] has as its target T2, Prostaglandin G/H synthase 2 (Homo sapiens, UniProt P35354).
T2 sequence (P35354 whole entry): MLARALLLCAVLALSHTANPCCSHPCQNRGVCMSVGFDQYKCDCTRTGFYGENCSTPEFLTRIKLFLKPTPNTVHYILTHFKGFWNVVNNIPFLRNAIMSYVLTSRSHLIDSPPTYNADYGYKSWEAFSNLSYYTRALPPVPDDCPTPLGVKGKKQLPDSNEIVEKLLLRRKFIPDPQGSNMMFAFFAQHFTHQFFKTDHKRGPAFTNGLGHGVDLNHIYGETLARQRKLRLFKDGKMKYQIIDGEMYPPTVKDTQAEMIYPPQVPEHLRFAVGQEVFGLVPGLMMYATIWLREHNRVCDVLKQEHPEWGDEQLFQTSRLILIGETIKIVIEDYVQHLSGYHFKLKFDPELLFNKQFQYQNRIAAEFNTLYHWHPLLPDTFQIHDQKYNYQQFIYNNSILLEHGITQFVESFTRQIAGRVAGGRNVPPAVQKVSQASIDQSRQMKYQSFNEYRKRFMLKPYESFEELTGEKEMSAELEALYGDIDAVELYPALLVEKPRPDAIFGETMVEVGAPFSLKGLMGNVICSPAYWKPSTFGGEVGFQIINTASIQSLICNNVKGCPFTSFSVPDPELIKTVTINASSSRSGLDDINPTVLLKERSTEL
As to the kind of experiment: Inhibition of human COX2 in IL-1-beta-stimulated human RASF cells assessed as PGF2alpha levels after 50 mins by ELISA. It is filed as cell-based. An outline of the steps:
as §1

Data set [3] has as its target Prostaglandin G/H synthase 1 (Homo sapiens, UniProt P23219). The data set can be described thus: Inhibition of human recombinant COX1.
Data set [4] deals with T1, Prostaglandin E synthase. The data set can be described thus: Inhibition of human mPGES1 assessed as PGE2 level after 41 sec by ELISA. An outline of the steps: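 Enzyme in 100 mM potassium phosphate pH 6.2 with 2.5 mM glutathione, compound added in DMSO. Reaction started with PGH2 (final 2 µM), stopped with 2.5 mM FeCl2, diluted 120-fold into ELISA buffer. PGE2 by ELISA against a standard curve. % control set between reference-inhibited and enzyme-only controls; IC50 by 4-parameter log fit of duplicate data.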

The next data set has as its target T3, Thromboxane-A synthase (Homo sapiens, UniProt P24557).
T3 sequence (P24557 whole entry): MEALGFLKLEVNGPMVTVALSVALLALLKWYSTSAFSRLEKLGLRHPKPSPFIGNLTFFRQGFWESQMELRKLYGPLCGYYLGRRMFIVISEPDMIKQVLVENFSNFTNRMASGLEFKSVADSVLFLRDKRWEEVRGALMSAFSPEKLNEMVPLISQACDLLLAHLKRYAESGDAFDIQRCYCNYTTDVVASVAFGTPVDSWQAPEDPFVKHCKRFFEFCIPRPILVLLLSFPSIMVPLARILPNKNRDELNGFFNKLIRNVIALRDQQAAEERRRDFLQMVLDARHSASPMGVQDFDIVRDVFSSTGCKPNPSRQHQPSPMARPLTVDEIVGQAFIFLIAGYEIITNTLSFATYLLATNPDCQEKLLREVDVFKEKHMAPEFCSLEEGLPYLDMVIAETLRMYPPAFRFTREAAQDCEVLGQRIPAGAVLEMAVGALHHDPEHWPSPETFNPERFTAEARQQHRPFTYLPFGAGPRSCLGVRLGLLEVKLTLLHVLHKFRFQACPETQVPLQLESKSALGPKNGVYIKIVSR
As to the kind of experiment: Inhibition of human thromboxane A synthase in IL-1-beta-stimulated human RASF cells assessed as TXB2 levels after 50 mins by ELISA. It is filed as cell-based.

For the next data set, the target named is T4, Prostacyclin synthase (Homo sapiens, UniProt Q16647).
T4 sequence (Q16647 whole entry): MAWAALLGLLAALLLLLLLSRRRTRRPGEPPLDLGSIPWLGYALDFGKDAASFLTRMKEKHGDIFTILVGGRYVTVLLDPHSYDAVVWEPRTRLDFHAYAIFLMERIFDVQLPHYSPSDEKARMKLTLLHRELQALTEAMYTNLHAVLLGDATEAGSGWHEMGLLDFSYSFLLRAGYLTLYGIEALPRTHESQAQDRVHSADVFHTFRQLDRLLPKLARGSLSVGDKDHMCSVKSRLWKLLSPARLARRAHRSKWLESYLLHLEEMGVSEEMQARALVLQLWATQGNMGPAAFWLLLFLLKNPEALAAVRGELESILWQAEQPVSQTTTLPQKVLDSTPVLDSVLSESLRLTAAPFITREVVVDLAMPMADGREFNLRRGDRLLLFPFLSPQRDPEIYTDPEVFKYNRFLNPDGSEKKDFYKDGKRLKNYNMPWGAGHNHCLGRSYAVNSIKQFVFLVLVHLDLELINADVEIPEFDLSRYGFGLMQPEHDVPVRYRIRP
The data set can be described thus: Inhibition of human prostacyclin synthase in IL-1-beta-stimulated human RASF cells assessed as PGF1alpha levels after 50 mins by ELISA. It is filed as cell-based. The method in brief:
as §1

The target in data set [5] is T1, Prostaglandin E synthase. As to the kind of experiment: Inhibition of human mPGES1 in […] assessed as PGE2 level after 24 hrs by ELISA. The settings on record: in the assay text read “by ELISA” for “after 24 hrs by ELISA”. It is filed as tissue-based, Blood. An outline of the steps:
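Heparinized healthy-donor human whole blood (100 µL/well) mixed with 10⁵ 1483 head-and-neck carcinoma cells, compound 15 min at 37 °C, then 30 µM arachidonic acid 10 min. Centrifuged 930 g 10 min; plasma PGE2 by ELISA.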

The target in data set [6] is T2, Prostaglandin G/H synthase 2. The data set can be described thus: Inhibition of human COX2 in IL1-beta treated human FF cells assessed as blockade of SnCl2-mediated PGH2 to PGF2alpha conversion after 50 mins by ELISA. Type of data set: cell-based. An outline of the steps:
(§2)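 Human fetal fibroblasts in DMEM/15% FBS at 37 °C, 5% CO2; after 20–24 h, stimulated 20–24 h with 1 ng/mL IL-1β, washed, compound 50 min in serum-free DMEM, then 10 µM arachidonic acid 10 min. PGE2 by ELISA. For PGF2α, SnCl2 added after compound for 10 min before arachidonic acid. IC50 from duplicate data.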

Data set [7] has the same target. The data set can be described thus: Inhibition of human recombinant COX2.
A short description of data set [8]: Aqueous solubility assessed as nitrogen content after 24 hrs. Type of data set: physicochemical. An outline of the steps:
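Test compound from 30 mM DMSO stock diluted into 50 mM sodium phosphate buffer at the indicated pH (final 2% DMSO). Shaken 24 h at room temperature (23–25 °C), vacuum filtered. Filtrate nitrogen measured by chemiluminescent nitrogen detection; concentration derived from nitrogen count in molecular formula, reported in µg/mL and µM.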

Data set [9] has as its target T1, Prostaglandin E synthase. As to the kind of experiment: Inhibition of human mPGES1 in IL1-beta treated human FF cells assessed as blockade of PGH2 to PGE2 conversion after 50 mins by ELISA. It is filed as cell-based. An outline of the steps: as §2

Sequence of Prostaglandin G/H synthase 1 (P23219 whole entry): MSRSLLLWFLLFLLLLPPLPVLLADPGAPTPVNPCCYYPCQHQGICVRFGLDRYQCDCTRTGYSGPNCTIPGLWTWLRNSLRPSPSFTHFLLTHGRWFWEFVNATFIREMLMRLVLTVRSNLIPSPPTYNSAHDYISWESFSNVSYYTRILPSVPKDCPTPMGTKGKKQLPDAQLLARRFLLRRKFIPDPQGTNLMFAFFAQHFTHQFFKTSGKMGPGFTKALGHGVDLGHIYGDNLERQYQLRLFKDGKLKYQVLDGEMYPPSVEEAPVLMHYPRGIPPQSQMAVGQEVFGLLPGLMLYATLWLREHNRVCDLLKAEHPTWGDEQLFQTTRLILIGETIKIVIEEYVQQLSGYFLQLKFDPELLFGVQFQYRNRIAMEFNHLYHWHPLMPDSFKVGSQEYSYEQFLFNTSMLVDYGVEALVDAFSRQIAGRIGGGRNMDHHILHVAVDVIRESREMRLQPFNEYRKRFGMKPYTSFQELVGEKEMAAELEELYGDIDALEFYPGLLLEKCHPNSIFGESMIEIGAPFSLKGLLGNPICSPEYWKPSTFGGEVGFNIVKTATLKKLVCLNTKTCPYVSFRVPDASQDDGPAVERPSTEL

Turning to `O=C(Nc1ccc(-c2ccc(Cl)c(Cl)c2)cc1)C1=C(O)c2ccccc2S(=O)(=O)N1`, the IC50 on Prostaglandin E synthase [1] is 500 nM; in [2], more than 100 µM; in data set [3], 118 µM; on Prostaglandin E synthase [4], 16 nM; on Thromboxane-A synthase, more than 100 µM; at Prostacyclin synthase, more than 100 µM. The IC50 at Prostaglandin E synthase [5] was 5 µM; in data set [6] it was more than 100 µM; in data set [7], 263 µM; on Prostaglandin E synthase [9], 420 nM. Further, the solubility at 24 h in data set [8] is less than 3 µM.
